How the values were obtained:
Type in all cases: cell-based
Kir1.1 = target: T1, Kir1.1 (Rattus norvegicus, UniProt P35560); assay: Two-electrode voltage clamp in Xenopus oocytes, Kir1.1
T1 sequence (P35560 1-391): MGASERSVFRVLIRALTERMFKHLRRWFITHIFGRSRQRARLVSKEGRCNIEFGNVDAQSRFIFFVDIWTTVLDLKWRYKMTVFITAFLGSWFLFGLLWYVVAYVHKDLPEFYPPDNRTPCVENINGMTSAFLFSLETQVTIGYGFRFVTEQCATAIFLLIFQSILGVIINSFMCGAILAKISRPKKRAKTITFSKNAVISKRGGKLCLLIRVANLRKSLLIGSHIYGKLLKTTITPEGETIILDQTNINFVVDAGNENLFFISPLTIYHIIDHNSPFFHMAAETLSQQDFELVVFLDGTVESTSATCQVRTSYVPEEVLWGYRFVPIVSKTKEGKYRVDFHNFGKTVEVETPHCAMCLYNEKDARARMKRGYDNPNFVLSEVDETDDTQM
Summary of the method: (§1)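 Stage V–VI Xenopus oocytes were defolliculated with 1 mg/mL collagenase and injected with 0.5–10 ng cRNA. They were kept at 16°C in modified L-15 for 24–72 h. Two-electrode voltage clamp at 20–23°C: held at −75 mV and stepped to −120 mV for 200 ms every 5 s, with current at −120 mV tracked over time. Test compound (50 μM) was perfused, then 2 mM Ba2+. Time constant of inhibition derived.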

Kir3.1/3.2 (GIRK) = target: T2, Kir3.1/3.2 (GIRK) (Homo sapiens, UniProt P48051+P48549); assay: Whole-cell patch clamp, Kir3.1/3.2 in transfected HEK-293 cells
T2 sequence (P48549 1-501): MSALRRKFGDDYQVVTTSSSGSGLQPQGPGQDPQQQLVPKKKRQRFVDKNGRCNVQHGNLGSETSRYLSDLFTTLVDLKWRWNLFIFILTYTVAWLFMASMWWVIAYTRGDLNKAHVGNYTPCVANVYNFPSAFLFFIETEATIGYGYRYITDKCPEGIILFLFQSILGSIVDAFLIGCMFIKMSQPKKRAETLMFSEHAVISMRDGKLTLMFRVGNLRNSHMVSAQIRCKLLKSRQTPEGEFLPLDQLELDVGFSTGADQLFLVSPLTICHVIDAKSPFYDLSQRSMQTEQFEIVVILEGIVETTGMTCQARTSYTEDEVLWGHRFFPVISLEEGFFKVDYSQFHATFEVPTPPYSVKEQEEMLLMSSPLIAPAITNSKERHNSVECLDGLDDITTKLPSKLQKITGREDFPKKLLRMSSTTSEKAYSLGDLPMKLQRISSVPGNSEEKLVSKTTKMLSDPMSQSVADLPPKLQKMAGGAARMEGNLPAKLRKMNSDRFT
T2 sequence (P48051 1-423): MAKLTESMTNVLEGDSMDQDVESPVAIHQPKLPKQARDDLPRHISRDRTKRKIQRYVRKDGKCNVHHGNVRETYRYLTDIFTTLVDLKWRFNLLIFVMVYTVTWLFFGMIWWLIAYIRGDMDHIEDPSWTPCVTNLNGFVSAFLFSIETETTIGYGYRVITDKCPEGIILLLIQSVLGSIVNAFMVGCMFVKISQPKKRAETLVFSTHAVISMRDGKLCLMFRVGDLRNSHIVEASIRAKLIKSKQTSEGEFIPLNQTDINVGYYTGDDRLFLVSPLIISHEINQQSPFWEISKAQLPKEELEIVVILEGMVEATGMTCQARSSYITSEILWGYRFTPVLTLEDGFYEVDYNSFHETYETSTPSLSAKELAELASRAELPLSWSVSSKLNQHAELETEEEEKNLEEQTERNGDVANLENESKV
Summary of the method: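 HEK-293 cells were transiently co-transfected with channel plus an EGFP marker (Lipofectamine). Pipette: 135 mM KCl, 2 mM MgCl2, 1 mM EGTA, 10 mM HEPES, 2 mM Na2ATP, pH 7.3. Bath: 135 mM NaCl, 5 mM KCl, pH 7.4; some runs used 50 mM KCl. Held at −75 mV and ramped −120 to 120 mV every 5 s, at 20–23°C. Test compound was bath-applied for 2–10 min, then 2 mM BaCl2. CRC n = 4–7. τ taken from the time course.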

Kir3.1/3.2 = target: T3, Kir3.1/3.2 (Homo sapiens, UniProt P48051+P48549); assay: Two-electrode voltage clamp in Xenopus oocytes, Kir3.1/3.2
T3 sequence (P48549 1-501): T2 sequence (P48549 1-501)
T3 sequence (P48051 1-423): T2 sequence (P48051 1-423)
Summary of the method: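 Xenopus oocytes were injected with Kir3.1/3.2 or Kir3.1/3.4 cRNA and voltage-clamped with two electrodes at 20–23°C, with current at −80 mV followed over time. The bath was switched from K+-free to 90 mM K+ to activate the channel. Test compound in 90K was applied continuously at graded concentrations, then 2 mM Ba2+ was added. A final 0K switch measured leak. Time constant derived (n = 6 at 25 μM). Percent inhibition n = 4–6.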

Kir2.3 [1] = target: T4, Kir2.3 (Homo sapiens, UniProt P48050); assay: Two-electrode voltage clamp in Xenopus oocytes, Kir2.3
T4 sequence (P48050 1-445): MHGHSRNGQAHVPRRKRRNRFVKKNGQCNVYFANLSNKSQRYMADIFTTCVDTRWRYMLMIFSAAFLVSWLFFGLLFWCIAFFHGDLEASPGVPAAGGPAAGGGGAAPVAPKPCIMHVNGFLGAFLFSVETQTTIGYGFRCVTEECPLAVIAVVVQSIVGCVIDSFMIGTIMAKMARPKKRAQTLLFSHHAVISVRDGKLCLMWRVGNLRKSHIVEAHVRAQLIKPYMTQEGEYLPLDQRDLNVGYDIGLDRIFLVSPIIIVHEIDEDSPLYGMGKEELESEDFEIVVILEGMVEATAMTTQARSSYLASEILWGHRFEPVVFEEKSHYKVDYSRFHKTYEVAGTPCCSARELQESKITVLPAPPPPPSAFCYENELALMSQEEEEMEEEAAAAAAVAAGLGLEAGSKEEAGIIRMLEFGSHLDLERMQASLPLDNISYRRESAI
Summary of the method: as §1

Kir2.3 [2] = target: T4, Kir2.3; assay: Whole-cell patch clamp, T-REx-HEK-293-Kir2.3 cells
Summary of the method: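 Monoclonal T-REx-HEK-293-Kir2.3 cells were patched after overnight induction with tetracycline (1 μg/mL). Pipette: 135 mM KCl, 1 mM MgCl2 (reduced against rundown), 1 mM EGTA, 10 mM HEPES, 2 mM Na2ATP, pH 7.3. Bath: 135 mM NaCl, 5 mM KCl, pH 7.4. Held at −75 mV and ramped −120 to 120 mV every 5 s, at 20–23°C. Test compound was bath-applied, then 2 mM BaCl2. CRC n = 4–6. τ taken from the time course.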

time constant of Kir1.1 inhibition (Kir1.1; TEVC oocytes, 50 μM, n = 8): 95 ± 15 s
inhibition at 50 µM (Kir1.1; read-out: inhibition of Kir1.1): 4.3 ± 1.7%
IC50 (Kir3.1/3.2 (GIRK)): 1300 nM
inhibition of GIRK (Kir3.1/3.2 (GIRK); whole-cell patch clamp, HEK-293, 30 μM bath application): near complete inhibition
time constant of inhibition of Kir3.1/3.2 (Kir3.1/3.2 (GIRK); whole-cell patch clamp, HEK-293, 30 μM, mean ± SEM, n = 5): 16 ± 1 s
IC50 (Kir3.1/3.2): ~10000 nM
time constant (τ) for inhibition of Kir3.1/3.2 currents (Kir3.1/3.2; TEVC oocytes, 25 μM, mean ± SEM, n = 6): 28 ± 4 s
inhibition at 10 µM (Kir3.1/3.2; read-out: inhibition of GIRK current (Kir3.1/3.2)): ~50%
time constant (τ) of Kir2.3 inhibition (Kir2.3 [1]; TEVC oocytes, 50 μM, n = 7): 154 ± 32 s
inhibition at 50 µM (Kir2.3 [1]; read-out: inhibition of Kir2.3): 80.9 ± 5%
IC50 (Kir2.3 [2]; IC50 Kir2.3, whole-cell patch clamp, T-REx-HEK-293-Kir2.3): ~1000 nM
time constant for inhibition of Kir2.3 (Kir2.3 [2]; whole-cell patch clamp, 30 μM, mean ± SEM, n = 4): 23 ± 2 s
SMILES: Cc1ccc(OCC(O)Cn2c(=N)n(Cc3ccccc3)c3ccccc32)cc1 (stereo not drawn) [Compound 1, 1-(3-benzyl-2-imino-2,3-dihydro-1H-benzo[d]imidazol-1-yl)-3-(p-tolyloxy)propan-2-ol]

— article PMC3254186 (Frontiers in Pharmacology, 2011)
